Results from different studies.
Compare with care: the assays were run in different laboratories.
Target: Serine/threonine-protein kinase 16 (STK16, Homo sapiens, UniProt O75716)

For `CC(C)(O)[C@H]1CC[C@H](Nc2ccc3ncc(-c4cccc(C(F)(F)F)c4)n3n2)CC1`, the remaining activity was 78.7% (enzyme activity, inhibitor; 1 µM).
The inhibition of `Cn1cnc(Br)c1C1=CN(c2ncnc3[nH]cnc23)CCS1` is reported as 67.8% (enzyme activity, inhibitor, radiometric; 2 µM).
With `O=C1NC(=O)c2cc(Nc3ccc(F)cc3)c(Nc3ccc(F)cc3)cc21` the remaining signal was 85.8% (cell-free assay; 0.5 µM).
For `c1ccc(N2CCN(Cc3nc4ccccc4[nH]3)CC2)nc1`, the remaining binding was 87% (binding, competition with immobilised ligand; 1 µM).
`Cc1ccc(C(=O)Nc2ccc(CN3CCN(C)CC3)c(C(F)(F)F)c2)cc1C#Cc1cnc2cccnn12` has a remaining activity of 94% (enzyme activity, inhibitor; 23.5 nM).
With `Oc1cccc(-c2nc(N3CCOCC3)c3oc4ncccc4c3n2)c1` the remaining signal was 91.7% (cell-free assay; 0.5 µM).
The activity vs control of `FC(F)(F)Oc1cccc(-c2cnc3ccc(-c4ccncc4)nn23)c1` is reported as 120% (enzyme activity, inhibitor, radiometric; 1 µM).
`Nc1ncnc2occ(-c3ccc(NC(=O)Nc4cc(C(F)(F)F)ccc4F)cc3)c12` gave a remaining signal of 84% (cell-free assay, inhibitor; 20 µM).
With `CC(=O)Nc1c(C(C)=O)c(=O)n(C)c2nc(-c3ccc(Cl)cc3Cl)c(-c3ccc(Cl)cc3)cc12` the remaining binding was 100% (cell-free assay, competition with immobilised ligand; 1 µM).
The remaining signal of `C[C@@H]1CCN(C(=O)CC#N)C[C@@H]1N(C)c1ncnc2[nH]ccc12` is reported as 94.7% (cell-free assay, inhibitor; 0.5 µM).
The remaining binding of `CN(C(=O)c1ccccc1)c1cc(N(C)c2ccc3c(c2)CCc2ccc(C(=O)NCCN4CCOCC4)cc2C3=O)ccc1F` is reported as 93% (cell-free assay, competition with immobilised ligand; 1 µM).
`O=C(Nc1cnn(-c2csc(C(=O)NC3COC3)c2)c1)Nc1ccccc1Cl` has a remaining activity of 98.6% (enzyme activity, inhibitor; 5 µM).
`COc1cc(Nc2cnc(C#N)c(O[C@H](C)CN(C)C)n2)ncc1-c1cnn(C)c1` has a remaining activity of 91% (enzyme activity, inhibitor, radiometric; 10 µM).
With `CCS(=O)(=O)c1cc2cc(C[C@@](O)(CC(C)(C)c3ccc(F)cc3C(N)=O)C(F)(F)F)[nH]c2cn1` the remaining binding was 91% (cell-free assay, competition with immobilised ligand; 1 µM).
For `COc1cc(-c2cc(-c3ccc(N4CCNCC4)cc3)cnc2C)cc(OC)c1OC`, the inhibition was 8% (enzyme activity, inhibitor; 1 µM).
`CN([C@@H]1CCc2c(CC(=O)O)c3cc(S(C)(=O)=O)ccc3n2C1)S(=O)(=O)c1ccc(F)cc1` has a remaining binding of 95% (cell-free assay, competition with immobilised ligand; 1 µM).
With `O=C(Nc1cnn(-c2csc(C(=O)NC3COC3)c2)c1)Nc1c(F)cccc1Cl` the remaining activity was 107% (enzyme activity, inhibitor; 5 µM).
For `Nc1cnc(N2CCc3cc(S(=O)(=O)Nc4c(F)cc(Cl)cc4F)cc(N4CCCC4=O)c32)nc1`, the remaining binding was 100% (cell-free assay, competition with immobilised ligand; 1 µM).
With `Cn1cncc1C1=CN(c2ncnc3[nH]cnc23)CCS1` the inhibition was 49.5% (enzyme activity, inhibitor, radiometric; 2 µM).
